Results as given in ChEMBL document CHEMBL4196063, “A novel synthetic peptide inspired on Lys49 phospholipase A2 from Crotalus oreganus abyssus snake venom active against multidrug-resistant clinical isolates” (2018).
Activity calls are given as the source filed them. The rule behind the calls is not given here. Where a SMILES comes first, the peptide text is derived from it.

Legend:
Pseudomonas aeruginosa [1] = test: Antibacterial activity against Pseudomonas aeruginosa 31NM at 575 uM after 24 hrs by agar well diffusion assay; assay type: functional, organism-based
Procedure, shortened: (§1)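 Agar well diffusion followed Bauer/CLSI with minor changes. Strains were subcultured in MHB and grown on Mueller Hinton agar at 37 °C for a day. Wells were punched aseptically, and 100 μl of peptide in PBS (575 μM) was placed in each well. Plates were incubated at 37 °C for 24 h and inhibition halo diameters measured by caliper. Commercial antibiotics served as positive control, with at least three runs.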

Pseudomonas aeruginosa [2] = test: Antibacterial activity against Pseudomonas aeruginosa ATCC 27853 at 575 uM after 24 hrs by agar well diffusion assay; assay type: functional, organism-based; procedure, shortened: as §1
Escherichia coli [3] = test: Antibacterial activity against Escherichia coli ATCC 25922 at 575 uM after 24 hrs by agar well diffusion assay; assay type: functional, organism-based; procedure, shortened: as §1
Staphylococcus aureus [4] = test: Antibacterial activity against Staphylococcus aureus BEC9393 at 575 uM after 24 hrs by agar well diffusion assay; assay type: functional, organism-based; procedure, shortened: as §1
Staphylococcus aureus [5] = test: Antibacterial activity against Staphylococcus aureus rib1 at 575 uM after 24 hrs by agar well diffusion assay; assay type: functional, organism-based; procedure, shortened: as §1
Pseudomonas aeruginosa [6] = test: Antibacterial activity against Pseudomonas aeruginosa 31NM at 5.95 to 190 uM after 24 hrs by CLSI broth microdilution method; assay type: functional, organism-based
Procedure, shortened: (§2)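 Strains were kept frozen in MHB with 20% glycerol, subcultured in MHB, and grown on Mueller Hinton agar at 37 °C for a day. Peptide was dissolved in medium and serially diluted into MHB in 96-well plates, then bacterial suspension was added (1 × 10⁸ CFU/ml). Plates were held at 37 °C for 24 h and growth inhibition read at 595 nm. Runs were done at least three times, mean ± SD.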

Pseudomonas aeruginosa [7] = test: Antibacterial activity against Pseudomonas aeruginosa ATCC 27853 at 5.95 to 190 uM after 24 hrs by CLSI broth microdilution method; assay type: functional, organism-based; procedure, shortened: as §2
Escherichia coli [8] = test: Antibacterial activity against Escherichia coli ATCC 25922 at 5.95 to 190 uM after 24 hrs by CLSI broth microdilution method; assay type: functional, organism-based; procedure, shortened: as §2
Staphylococcus aureus [9] = test: Antibacterial activity against Staphylococcus aureus BEC9393 at 5.95 to 190 uM after 24 hrs by CLSI broth microdilution method; assay type: functional, organism-based; procedure, shortened: as §2
Staphylococcus aureus [10] = test: Antibacterial activity against Staphylococcus aureus rib1 at 5.95 to 190 uM after 24 hrs by CLSI broth microdilution method; assay type: functional, organism-based; procedure, shortened: as §2
Pseudomonas aeruginosa [11] = test: Growth inhibition of Pseudomonas aeruginosa ATCC 27853 at 5.95 uM after 24 hrs by CLSI broth microdilution method; assay type: functional; settings: ATCC 27853, 24 h, read-out: GI
Procedure, shortened: (§3)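 Broth microdilution per CLSI. Peptide dissolved in Mueller Hinton broth and serially diluted (5.95–190 μM tested) in MHB. Bacteria were subcultured in MHB and grown on Mueller Hinton agar at 37 °C for a day, then added at 1 × 10⁸ CFU/ml. Incubation 37 °C for 24 h, with growth read at 595 nm. Antibiotic positive and medium negative controls. At least three runs, mean ± SD.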

Pseudomonas aeruginosa [12] = test: Growth inhibition of Pseudomonas aeruginosa 31NM at 5.95 uM after 24 hrs by CLSI broth microdilution method; assay type: functional; settings: read-out: GI; procedure, shortened: as §3

SMILES	Activity (Pseudomonas aeruginosa [1])	Activity (Pseudomonas aeruginosa [2])	Activity (Escherichia coli [3])	Activity (Staphylococcus aureus [4])	Activity (Staphylococcus aureus [5])	Activity (Pseudomonas aeruginosa [6])	Activity (Pseudomonas aeruginosa [7])	Activity (Escherichia coli [8])	Activity (Staphylococcus aureus [9])	Activity (Staphylococcus aureus [10])	inhibition of growth at 5.95 µM (Pseudomonas aeruginosa [11])	inhibition of growth at 5.95 µM (Pseudomonas aeruginosa [12])
CC[C@H](C)[C@H](NC(=O)[C@H](CCCNC(=N)N)NC(=O)[C@H](Cc1ccc(O)cc1)NC(=O)[C@H](CCCCN)NC(=O)[C@@H](N)CCCCN)C(=O)N[C@@H](Cc1ccc(O)cc1)C(=O)N1CCC[C@H]1C(=O)N[C@@H](CCCCN)C(=O)N[C@@H](Cc1ccccc1)C(=O)N[C@@H](CC(C)C)C(=O)N[C@@H](CS)C(=O)N[C@@H](CCCCN)C(=O)N[C@@H](CCCCN)C(=O)O (H-KKYRIYPKFLCKK-OH)	Active	Active	Active	Active	Active	Active	Active	Active	Active	Active	52%	48%
CC(C)C[C@H](NC(=O)[C@H](Cc1ccccc1)NC(=O)[C@H](CCCCN)NC(=O)[C@@H]1CCCN1C(=O)[C@@H](N)Cc1ccc(O)cc1)C(=O)N[C@@H](CS)C(=O)N[C@@H](CCCCN)C(=O)N[C@@H](CCCCN)C(=O)N1CCC[C@H]1C(=O)O (H-YPKFLCKKP-OH)	inactive	inactive	inactive	inactive	inactive	–	–	–	–	–	–	–
